We go through 34 compounds from ChEMBL document CHEMBL1125923, “New dibenzothiadiazepine derivatives with antidepressant activities” (J Med Chem, 1991).

Data set [1] deals with Mus musculus. Briefly: Rectal temperature of mice treated with compound in apomorphine (16 mg/kg injected sc 30 min before temp. recording) after its oral administration at 400 mg/kg, 0.5 hr before rectal temperature measurement. The data set is classed as functional. Summed up:
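Screening in male Swiss albino mice (20–22 g): 400 mg/kg compound orally; apomorphine 16 mg/kg sc 30 min before recording. Rectal temperature read at 0.5, 2, 4 h after dosing; value reported at time of peak activity (generally 0.5 h). Groups of 8–20 mice; standard errors 1–3% of mean.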

Data set [2] is filed under the species Mus musculus. Briefly: Dose of compound required to reduce apomorphine-induced hypothermia by 50% in mice by hypothermia (Apo 16)test. The data set is classed as functional. The gist of the method: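 Male Swiss albino mice, 20–22 g; apomorphine 16 mg/kg sc 30 min before rectal temperature recording. Compound given orally, tested at time of peak activity (0.5–2 h). […] Groups of 8–20 mice.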

The nature of data set [3]: Dose of compound required in mg/kg to induce lethality in 50% of mice after 14 days. The data set is classed as ADME, organism-based. Conditions: mouse, in vivo. Summed up: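 Male Swiss albino mice, 20–22 g, dosed orally; deaths followed for up to 2 weeks (14 days) after administration. Groups of 8–20 mice.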
Data set [4] deals with Mus musculus. Description: Dose required to reduce reserpine induced hypothermia was measured after sc administration of reserpine at 2.5 mg/kg, 18 hr before the rectal-temperature recording in mice. The data set is classed as functional. More on the design: unit: mg/kg. As to conditions: reserpine 2.5 mg/kg sc; route oral. The gist of the method:
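Male Swiss albino mice, 20–22 g; reserpine 2.5 mg/kg sc 18 h before rectal temperature recording. Compound given orally at time of peak activity, generally 0.5 h before recording. Groups of 8–20 mice.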

Data set [5] relates to Mus musculus. Description: Compound was evaluated after 24 hr for physostigmine induced lethality upon oral administration 60 min before intraperitoneal injection of physostigmine (0.9 mg/kg) in mice at 400 mg/kg. The data set is classed as ADME, organism-based. Further details: dose 400 mg/kg, route oral. Conditions: in vivo. Summed up: (§1)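 Male Swiss albino mice, 20–22 g; compound given orally 60 min before physostigmine 0.9 mg/kg ip. Lethality scored 24 h after physostigmine injection and expressed as % of group dying. Groups of 8–20 mice; significance vs vehicle by χ2.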

Data set [6] deals with Mus musculus. Briefly: Compound was evaluated after 24 hr for physostigmine induced lethality upon oral administration 60 min before intraperitoneal injection of physostigmine (0.9 mg/kg) in mice at 200 mg/kg. The data set is classed as ADME, organism-based. More on the design: dose 200 mg/kg, route oral. As to conditions: in vivo. Summed up:
as §1

For data set [7], the system named is Mus musculus. Description: Compound was evaluated after 24 hr for physostigmine induced lethality upon oral administration 60 min before intraperitoneal injection of physostigmine (0.9 mg/kg) in mice at 600 mg/kg. The data set is classed as ADME, organism-based. Further details: dose 600 mg/kg, route oral. Conditions: in vivo. The gist of the method: as §1

Data set [8] has as its system Mus musculus. Description: Compound was evaluated after 24 hr for physostigmine induced lethality upon oral administration 60 min before intraperitoneal injection of physostigmine (0.9 mg/kg) in mice at 25 mg/kg. As to conditions: in vivo. More on the design: dose 25 mg/kg, route oral. The data set is classed as ADME, organism-based. Summed up: as §1

A value given as a limit tells only on which side of the number the result lay.

Turning to `Cc1cc2c(cc1Cl)N(C(=O)CN1CCN(c3ncccn3)CC1)c1ccccc1N(C)S2(=O)=O`, the Rectal temperature in data set [1] was found to be 32.7 °C.
Same read-out and setting: for `CN1c2ccccc2N(C(=O)CNC(C)(C)C)c2ccccc2S1(=O)=O` the value was 32.2 °C.
In the case of `CN(C)CCC(=O)N1c2ccccc2N(C)S(=O)(=O)c2ccccc21`, in data set [2], the ED50 stood at 23.1 mg/kg. Besides, in data set [1], the Rectal temperature is 36.5 °C. In data set [3], this compound registered an LD50 at 336 h of 521 mg/kg. Also, the Min effective dose in data set [4] was over 100.
In data set [2], `CN(C)CCN1c2ccccc2N(C)S(=O)(=O)c2ccccc21` showed an ED50 of over 100 mg/kg. Further, in data set [3], the LD50 at 336 h is 468 mg/kg. In addition, the Min effective dose in data set [4] turned out to be 100.
Regarding `CN1c2ccccc2N(C(=O)CN2CCCC2)c2ccccc2S1(=O)=O`, the Rectal temperature in data set [1] was determined as 34.2 °C.
Same read-out and setting: the value for `CCN1c2ccccc2N(C(=O)CN(C)C)c2ccccc2S1(=O)=O` was 35.1 °C; that for `Cc1cc2c(cc1Cl)N(C(=O)CN1CCN(c3ccccc3)CC1)c1ccccc1N(C)S2(=O)=O` was 34.5 °C; that for `Cc1cc2c(cc1Cl)N(C(=O)CN1CCN(CCO)CC1)c1ccccc1N(C)S2(=O)=O` was 34.1 °C.
On to `CC1CCN(CC(=O)N2c3ccccc3N(C)S(=O)(=O)c3ccccc32)CC1`, for which the Rectal temperature in data set [1] was found to be 33.2 °C.
Compound `CN(C)CCCN1c2ccccc2N(C)S(=O)(=O)c2ccccc21` displayed an ED50 in data set [2] of 4.9 mg/kg. This compound also registered an LD50 at 336 h in data set [3] of 655 mg/kg. In data set [4], this compound had a Min effective dose of over 100.
In the case of `CCCN1c2ccccc2N(C(=O)CN(C)C)c2ccccc2S1(=O)=O`, in data set [1], the Rectal temperature was 35.8 °C.
The compound `CN(C)CC(=O)N1c2cc(Cl)ccc2N(C)S(=O)(=O)c2ccccc21` returned an ED50 in data set [2] of 50.6 mg/kg. In data set [1], the Rectal temperature came to 37.4 °C. The same compound showed a Min effective dose in data set [4] of over 100.
Take `CN1c2ccccc2N(C(=O)CN2CCOCC2)c2ccccc2S1(=O)=O`: the Rectal temperature in data set [1] was determined as 33.9 °C.
The compound `Cc1ccc2c(c1)N(C(=O)CN(C)C)c1ccccc1S(=O)(=O)N2C` registered an ED50 in data set [2] of 14.4 mg/kg. Further, the Rectal temperature in data set [1] came out at 38.8 °C. The LD50 at 336 h in data set [3] is 1730 mg/kg. The Min effective dose in data set [4] was found to be 100.
In the same order, the values of `CCN(CC)CC(=O)N1c2ccccc2N(C)S(=O)(=O)c2ccccc21` are 23 mg/kg, 37.4 °C, over 2000 mg/kg and over 100.
In turn, `CN(C)CC(=O)N1c2ccccc2N(C)S(=O)(=O)c2cc(Cl)ccc21` showed an ED50 in data set [2] of 54.5 mg/kg. In data set [1], the Rectal temperature came out at 37.7 °C. In data set [4], the Min effective dose is over 100.
As for `CNCC(=O)N1c2ccccc2N(C)S(=O)(=O)c2ccccc21`, the ED50 in data set [2] is 12 mg/kg. In data set [1], the Rectal temperature worked out at 38.2 °C. Besides, in data set [3], the LD50 at 336 h turned out to be 789 mg/kg. In data set [4], this compound showed a Min effective dose of 100.
As for `CN1c2ccccc2N(C(=O)CN)c2ccccc2S1(=O)=O`, in data set [1], the Rectal temperature was 36.1 °C.
Regarding `Cc1ccc2c(c1)N(C(=O)CN(C)C)c1ccccc1N(C)S2(=O)=O`, the Rectal temperature in data set [1] is 35.2 °C.
Take `CN(C)CC(=O)N1c2ccccc2N(C)S(=O)(=O)c2ccc(Cl)cc21`: the Rectal temperature in data set [1] came out at 35.4 °C.
On the same count and under the same terms, for `CN1c2ccccc2N(C(N)=O)c2ccccc2S1(=O)=O` the value was 33.8 °C; for `CC(C)NCC(=O)N1c2ccccc2N(C)S(=O)(=O)c2ccccc21`, 34.1 °C.
Still for that read-out and setting: the value for `CN1CCN(CC(=O)N2c3ccccc3N(C)S(=O)(=O)c3ccccc32)CC1` was 34.4 °C.
Still for that read-out and setting: the value for `CN(C)CC(=O)N1c2ccccc2N(C)S(=O)(=O)c2ccc(C(F)(F)F)cc21` was 34.8 °C; that for `CN1c2ccccc2N(C(=O)CN2CCN(CCO)CC2)c2ccccc2S1(=O)=O` was 34.4 °C; that for `CN(C)C(=O)N1c2ccccc2N(C)S(=O)(=O)c2ccccc21` was 33.7 °C.
On to `Cc1cc2c(cc1Cl)N(C(=O)CN1CCN(C)CC1)c1ccccc1N(C)S2(=O)=O`, for which the Rectal temperature in data set [1] came out at 32.5 °C.
Take `COc1ccc2c(c1)N(C(=O)CN(C)C)c1ccccc1N(C)S2(=O)=O`: the Rectal temperature in data set [1] is 33.6 °C.
For `CN(C)CC(=O)N1c2ccccc2N(C)S(=O)(=O)c2ccccc21`, the values for the Lethality in data set [5], in data set [6] and in data set [7] were 95%, 95% and 90%, respectively. Also, the Rectal temperature in data set [1] stood at 38.7 °C. Besides, in data set [3], the LD50 at 336 h worked out at 1920 mg/kg. In data set [4], this compound displayed a Min effective dose of 25.
As to `Cc1cc2c(cc1Cl)N(C(=O)CNC(C)C)c1ccccc1N(C)S2(=O)=O`, the Rectal temperature in data set [1] was 33.1 °C.
Same read-out and setting: for `Cc1cc2c(cc1Cl)N(C(=O)CN(C)C)c1ccccc1N(C)S2(=O)=O` the value was 35.8 °C.
Consider `CN(C)CC(=O)N1c2ccc(Cl)cc2N(C)S(=O)(=O)c2ccccc21`, for which the ED50 in data set [2] is 23.5 mg/kg. In addition, the Rectal temperature in data set [1] is 39.5 °C. For the same compound, in data set [3], the LD50 at 336 h worked out at 1420 mg/kg. Moreover, in data set [4], the Min effective dose was over 100.
With `CN(C)CCC=C1c2ccccc2CCc2ccccc21` [AMITRIPTYLINE], the Lethality in data set [8] is on record as 37%.
In data set [2], `CN(C)CCCN1c2ccccc2CCc2ccccc21` [IMIPRAMINE] yielded an ED50 of 3.7 mg/kg. This compound displayed a Min effective dose in data set [4] of 4.
